Measured values published in ChEMBL document CHEMBL1145532, “Role of peptide hydrophobicity in the mechanism of action of alpha-helical antimicrobial peptides” (Antimicrob Agents Chemother, 2007).
Values after ≈ are worked out from the molar mass of the structure shown.

Experiments:
Pseudomonas aeruginosa [1] = test: Antimicrobial activity against Pseudomonas aeruginosa WR5; assay type: functional
Outline: (§1)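 Microtiter broth dilution in brain heart infusion (BHI). Cells were grown overnight at 37°C in BHI broth and diluted in the same medium. Serial peptide dilutions were inoculated to a final 5 x 10^5 CFU/ml and incubated at 37°C for 24 h. The MIC is the lowest peptide concentration that inhibited growth.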

[2] = Toxicity against human erythrocytes assessed as hemolysis after 18 hrs; assay type: cell-based; details: erythrocyte
Outline: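 Unlysed cells were removed by centrifugation (800 x g), and hemoglobin release was read at 570 nm. The MHC is the maximal concentration causing no hemolysis. Control was 1% erythrocytes without peptide.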

Pseudomonas aeruginosa [3] = test: Antimicrobial activity against Pseudomonas aeruginosa PAO1; assay type: functional; outline: as §1
Pseudomonas aeruginosa [4] = test: Antimicrobial activity against Pseudomonas aeruginosa CP204; assay type: functional; outline: as §1
Pseudomonas aeruginosa [5] = test: Antimicrobial activity against Pseudomonas aeruginosa PA14; assay type: functional; outline: as §1
Pseudomonas aeruginosa [6] = test: Antimicrobial activity against Pseudomonas aeruginosa M2; assay type: functional; outline: as §1
Pseudomonas aeruginosa [7] = test: Antimicrobial activity against Pseudomonas aeruginosa PAK; assay type: functional; outline: as §1
[8] = Toxicity against human erythrocytes assessed as increase in hemolytic activity after 18 hrs relative to V13KL peptide; assay type: cell-based; details: erythrocyte
[9] = Toxicity against human erythrocytes assessed as hemolysis at 500 ug/ml after 18 hrs; details: erythrocyte

| Compound | MIC (Pseudomonas aeruginosa [1]) | MIC (Pseudomonas aeruginosa [3]) | MIC (Pseudomonas aeruginosa [4]) | MIC (Pseudomonas aeruginosa [5]) | MIC (Pseudomonas aeruginosa [6]) | MIC (Pseudomonas aeruginosa [7]) | Maximal concentration causing no hemolysis (MHC) [2] | Activity [8] | Activity [9] |
| --- | --- | --- | --- | --- | --- | --- | --- | --- | --- |
| Ac-KWKSFAKTFKSAKKTVLHTAAKAISS-NH2 | > 500 µg/mL | 500 µg/mL | > 500 µg/mL | > 500 µg/mL | > 500 µg/mL | > 500 µg/mL | 1000 µg/mL | 0.3 | – |
| Ac-KWKSFAKTFKSAKKTVLHTALKAISS-NH2 [listing 1 of 2 here] | – | – | – | – | – | – | 1000 µg/mL | 0.3 | – |
| Ac-KWKSFLKTFKSAKKTVLHTALKLISS-NH2 [listing 1 of 2 here] | – | – | – | – | – | – | 62.5 µg/mL | 4 | – |

More lines, main results first:

| MIC (Pseudomonas aeruginosa [1]) | MIC (Pseudomonas aeruginosa [3]) | MIC (Pseudomonas aeruginosa [4]) | MIC (Pseudomonas aeruginosa [5]) | MIC (Pseudomonas aeruginosa [6]) | MIC (Pseudomonas aeruginosa [7]) | Compound | Maximal concentration causing no hemolysis (MHC) [2] | Activity [8] | Activity [9] |
| --- | --- | --- | --- | --- | --- | --- | --- | --- | --- |
| 250 µg/mL (≈ 81.3 µM) | 15.6 µg/mL (≈ 5.07 µM) | 7.8 µg/mL (≈ 2.54 µM) | 62.5 µg/mL (≈ 20.3 µM) | 31.3 µg/mL (≈ 10.2 µM) | 15.6 µg/mL (≈ 5.07 µM) | CC[C@H](C)[C@H](NC(=O)[C@H](CC(C)C)NC(=O)[C@H](CCCCN)NC(=O)[C@H](CC(C)C)NC(=O)[C@H](C)NC(=O)[C@@H](NC(=O)[C@H](Cc1c[nH]cn1)NC(=O)[C@H](CC(C)C)NC(=O)[C@@H](NC(=O)[C@@H](NC(=O)[C@H](CCCCN)NC(=O)[C@H](CCCCN)NC(=O)[C@H](CC(C)C)NC(=O)[C@H](CO)NC(=O)[C@H](CCCCN)NC(=O)[C@H](Cc1ccccc1)NC(=O)[C@@H](NC(=O)[C@H](CCCCN)NC(=O)[C@H](CC(C)C)NC(=O)[C@H](Cc1ccccc1)NC(=O)[C@H](CO)NC(=O)[C@H](CCCCN)NC(=O)[C@H](Cc1c[nH]c2ccccc12)NC(=O)[C@H](CCCCN)NC(C)=O)[C@@H](C)O)[C@@H](C)O)C(C)C)[C@@H](C)O)C(=O)N[C@@H](CO)C(=O)N[C@@H](CO)C(N)=O | 15.6 µg/mL | 16 | – |
| 250 µg/mL (≈ 83.6 µM) | 31.3 µg/mL (≈ 10.5 µM) | 7.8 µg/mL (≈ 2.61 µM) | 62.5 µg/mL (≈ 20.9 µM) | 31.3 µg/mL (≈ 10.5 µM) | 125 µg/mL (≈ 41.8 µM) | CC[C@H](C)[C@H](NC(=O)[C@H](C)NC(=O)[C@H](CCCCN)NC(=O)[C@H](CC(C)C)NC(=O)[C@H](C)NC(=O)[C@@H](NC(=O)[C@H](Cc1cnc[nH]1)NC(=O)[C@H](CC(C)C)NC(=O)[C@@H](NC(=O)[C@@H](NC(=O)[C@H](CCCCN)NC(=O)[C@H](CCCCN)NC(=O)[C@H](C)NC(=O)[C@H](CO)NC(=O)[C@H](CCCCN)NC(=O)[C@H](Cc1ccccc1)NC(=O)[C@@H](NC(=O)[C@H](CCCCN)NC(=O)[C@H](CC(C)C)NC(=O)[C@H](Cc1ccccc1)NC(=O)[C@H](CO)NC(=O)[C@H](CCCCN)NC(=O)[C@H](Cc1c[nH]c2ccccc12)NC(=O)[C@H](CCCCN)NC(C)=O)[C@@H](C)O)[C@@H](C)O)C(C)C)[C@@H](C)O)C(=O)N[C@@H](CO)C(=O)N[C@@H](CO)C(N)=O | 250 µg/mL | 1 | Non-toxic |
| 62.5 µg/mL (≈ 20.6 µM) | 15.6 µg/mL (≈ 5.14 µM) | 15.6 µg/mL (≈ 5.14 µM) | 31.3 µg/mL (≈ 10.3 µM) | 15.6 µg/mL (≈ 5.14 µM) | 31.3 µg/mL (≈ 10.3 µM) | CC[C@H](C)[C@H](NC(=O)[C@H](C)NC(=O)[C@H](CCCCN)NC(=O)[C@H](CC(C)C)NC(=O)[C@H](C)NC(=O)[C@@H](NC(=O)[C@H](Cc1c[nH]cn1)NC(=O)[C@H](CC(C)C)NC(=O)[C@@H](NC(=O)[C@@H](NC(=O)[C@H](CCCCN)NC(=O)[C@H](CCCCN)NC(=O)[C@H](CC(C)C)NC(=O)[C@H](CO)NC(=O)[C@H](CCCCN)NC(=O)[C@H](Cc1ccccc1)NC(=O)[C@@H](NC(=O)[C@H](CCCCN)NC(=O)[C@H](CC(C)C)NC(=O)[C@H](Cc1ccccc1)NC(=O)[C@H](CO)NC(=O)[C@H](CCCCN)NC(=O)[C@H](Cc1c[nH]c2ccccc12)NC(=O)[C@H](CCCCN)NC(C)=O)[C@@H](C)O)[C@@H](C)O)C(C)C)[C@@H](C)O)C(=O)N[C@@H](CO)C(=O)N[C@@H](CO)C(N)=O | 31.3 µg/mL | 8 | – |
| 250 µg/mL | 125 µg/mL | 125 µg/mL | 500 µg/mL | 250 µg/mL | 250 µg/mL | Ac-KWKSFAKTFKSAKKTVLHTALKAISS-NH2 [listing 2 of 2 here] | – | – | – |
| 62.5 µg/mL | 31.3 µg/mL | 15.6 µg/mL | 31.3 µg/mL | 31.3 µg/mL | 62.5 µg/mL | Ac-KWKSFLKTFKSAKKTVLHTALKLISS-NH2 [listing 2 of 2 here] | – | – | – |
